Laboratory results published in ChEMBL document CHEMBL4321820, “Identification and Optimization of Mechanism-Based Fluoroallylamine Inhibitors of Lysyl Oxidase-like 2/3” (J Med Chem, 2019).
The source made the active and inactive calls. The calls are words filed in the database; no cut-off is given here.

Legend:
Mus musculus [1] = assay: Effect on plasma ALT level in CCl4-induced BALB/c mouse model of liver fibrosis at 50 mg/kg, po administered for 6 weeks; type: ADME, organism-based; settings: in vivo, 1008 h
Outline: (§1)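 CCl4 liver fibrosis in female BALB/c mice: CCl4 i.p. (1 mL/kg 25% in olive oil) twice weekly for 6 weeks, sacrifice 48 h after final injection. Oral once-daily dosing weeks 1-6 or weeks 4-6; imatinib 50 mg/kg daily weeks 1-6. ALT and AST measured in plasma.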

Mus musculus [2] = assay: Antifibrotic activity in bleomycin-induced C57BL/6 mouse model of lung fibrosis assessed as reduction in Ashcroft score at 50 mg/kg, ip administered on day 7 to 27 and measured on day 28 by H and E staining based microscopy; type: functional; settings: C57BL/6, ip
Outline: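 Female C57BL/6 mice, 6-8 weeks old, under isoflurane received intranasal bleomycin sulphate 0.05 U/mouse in PBS; controls got PBS. Once-daily i.p. treatment days 7-27, n=12/group; imatinib 50 mg/kg i.p. as comparator. Sacrifice at day 28; lung fibrosis scored by Ashcroft score.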

Mus musculus [3] = assay: Effect on plasma AST level in CCl4-induced BALB/c mouse model of liver fibrosis at 50 mg/kg, po administered for 6 weeks; type: ADME, organism-based; settings: in vivo, 1008 h; outline: as §1
Mus musculus [4] = assay: Antifibrotic activity in CCl4-induced BALB/c mouse model of liver fibrosis assessed as reduction in liver fibrosis area at 50 mg/kg, po administered for 6 weeks by alpha-SMA staining based microscopy; type: functional, organism-based
Outline: (§2)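 Female BALB/c mice given CCl4 i.p. (1 mL/kg of 25% CCl4 in olive oil) twice weekly for 6 weeks; sacrificed 48 h after last dose. Test articles oral, once daily: prophylactic weeks 1-6 or therapeutic weeks 4-6; imatinib control 50 mg/kg daily weeks 1-6. One formalin-fixed liver lobe stained for Picro Sirius Red and α-SMA; fibrotic area as % of total liver area; mean ± SEM, one-way ANOVA with Dunnett's test.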

Mus musculus [5] = assay: Antifibrotic activity in CCl4-induced BALB/c mouse model of liver fibrosis assessed as liver fibrosis area at 50 mg/kg, po administered for 6 weeks by picro-sirius red staining based microscopy; type: functional, organism-based; outline: as §2
[6] = Time during which plasma concentration exceed invitro IC50 for recombinant human LOXL2 in BALB/c mouse administered with (Z)-Ethyl1-(4-Amino-2-fluorobut-2-en-1-yl)-3-(3-(N,N-dimethylsulfamoyl)phenyl)-2-methyl-1H-indole-5-carboxylate Hydrochloride at 20 mg/kg, po administered via gavage by HPLC-MS/MS analysis; type: ADME, organism-based; settings: in vivo

T>IC50 [6] | Structure (SMILES) | Activity (Mus musculus [1]) | inhibition in vivo at 50 mg/kg (Mus musculus [2]) | Activity (Mus musculus [3]) | inhibition (Mus musculus [4]) | inhibition (Mus musculus [5])
 | Cc1ccc(NC(=O)c2ccc(CN3CCN(C)CC3)cc2)cc1Nc1nccc(-c2cccnc2)n1 [IMATINIB] | Non-Toxic | 50 to 70% | Non-Toxic | Active | inactive
> 6 h | Cc1c(-c2cccc(S(=O)(=O)N(C)C)c2)c2cc(C(=O)O)ccc2n1C/C(F)=C/CN |  |  |  |  | 
